Results from ChEMBL document CHEMBL4130408, “Photoactivation provides a mechanistic explanation for pan-assay interference behaviour of 2-aminopyrroles in lipoxygenase inhibition” (Eur J Med Chem, 2017).

target: T1, Polyunsaturated fatty acid lipoxygenase ALOX15 (Homo sapiens, UniProt P16050); assay: Inhibition of recombinant human 15-LOX-1 expressed in Escherichia coli BL21(DE3) using linoleic acid as substrate preincubated for 10 mins followed by substrate addition
T1 sequence (P16050 whole entry): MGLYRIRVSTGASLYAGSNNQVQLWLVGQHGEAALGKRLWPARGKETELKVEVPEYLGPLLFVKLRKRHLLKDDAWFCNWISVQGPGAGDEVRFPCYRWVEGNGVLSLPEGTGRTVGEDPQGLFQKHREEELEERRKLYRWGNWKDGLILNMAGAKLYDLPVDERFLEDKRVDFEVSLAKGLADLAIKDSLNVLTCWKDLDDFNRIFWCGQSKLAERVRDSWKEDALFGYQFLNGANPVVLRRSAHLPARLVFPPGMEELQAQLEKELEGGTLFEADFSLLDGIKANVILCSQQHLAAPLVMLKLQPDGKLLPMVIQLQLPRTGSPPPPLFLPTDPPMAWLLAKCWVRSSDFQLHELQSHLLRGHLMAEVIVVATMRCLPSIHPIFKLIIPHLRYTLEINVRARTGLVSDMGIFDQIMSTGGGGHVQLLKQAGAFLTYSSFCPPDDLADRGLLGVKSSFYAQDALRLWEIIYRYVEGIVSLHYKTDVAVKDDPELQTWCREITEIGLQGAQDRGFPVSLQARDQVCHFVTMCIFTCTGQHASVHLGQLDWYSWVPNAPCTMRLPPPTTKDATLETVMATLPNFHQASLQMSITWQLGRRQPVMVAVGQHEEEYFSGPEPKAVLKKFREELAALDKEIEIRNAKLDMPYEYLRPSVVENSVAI

SMILES | IC50 [µM]
Nc1[nH]c(C(=O)c2ccccc2)c(-c2ccc(-c3ccccc3)cc2)c1C(=O)c1cccc(Cl)c1 | > 100
Nc1[nH]c(C(=O)c2ccccc2)c(-c2cccnc2)c1C(=O)c1cccc(Cl)c1 | > 100
Nc1[nH]c(C(=O)c2ccccc2)c(-c2ccc3c(c2)OCO3)c1C(=O)c1cccc(Cl)c1 | > 100
Nc1[nH]c(C(=O)c2ccccc2)c(-c2ccncc2)c1C(=O)c1cccc(Cl)c1 | > 100
Nc1[nH]c(C(=O)c2ccccc2)c(-c2ccc(Cl)cc2Cl)c1C(=O)c1cccs1 | > 100
CCOC(=O)c1ccc(N)[nH]1 | > 100
Nc1[nH]c(C(=O)c2ccccc2)c(-c2ccc(Cl)cc2Cl)c1C(=O)c1cccc(F)c1 | > 100
Nc1[nH]c(C(=O)c2ccccc2)c(-c2cccc3ccccc23)c1C(=O)c1ccc(Cl)c(Cl)c1 | > 100
Nc1[nH]c(C(=O)c2ccccc2)c(-c2ccccc2Cl)c1C(=O)c1cccc(Cl)c1 | > 100
Nc1[nH]c(C(=O)c2ccccc2)c(-c2ccc(Cl)cc2)c1C(=O)c1cccc(Cl)c1 | > 100

target: T2, Polyunsaturated fatty acid lipoxygenase ALOX15 (Homo sapiens) (UniProt P16050); assay: Inhibition of recombinant human 15-LOX-1 expressed in Escherichia coli BL21(DE3) assessed as residual activity at 50 uM using linoleic acid as substrate preincubated for 10 mins followed by substrate addition
T2 sequence (whole entry): T1 sequence (P16050 whole entry)
In short: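 h-15-LOX-1 (1:100 enzyme stock, 1:400 final) preincubated 10 min at room temperature with inhibitor in 25 mM HEPES pH 7.4, then linoleic acid added to 25 µM final (inhibitor 50 µM final). 13(S)-HpODE formation read as A234 over time, rate taken from linear part within first 16 min; no-inhibitor = 100%, no-enzyme = 0%. Triplicate.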

SMILES | Activity [%]
Nc1[nH]c(C(=O)c2ccccc2)c(-c2ccc(Cl)cc2)c1C(=O)NCCC1=CCCCC1 | 94.9
COc1ccc(C(=O)c2[nH]c(N)c(C(=O)c3c[nH]c4ccccc34)c2-c2ccc(F)c(OC)c2)cc1 | 75.8
Nc1[nH]c(C(=O)c2ccccc2)c(-c2ccc([N+](=O)[O-])cc2)c1C(=O)N1CCC(CO)CC1 | 85
Nc1[nH]c(C(=O)c2ccc(Br)cc2)c(-c2ccc(Cl)cc2Cl)c1C(=O)NCCc1c[nH]c2ccccc12 | 69.3
Nc1[nH]c(C(=O)c2ccccc2)c(-c2ccc(Cl)cc2)c1C(=O)NCc1ccccc1 | 97.3
Nc1[nH]c(C(=O)c2ccc(Br)cc2)c(-c2c(F)cccc2F)c1C(=O)NCCc1c[nH]c2ccccc12 | 69.3
Nc1[nH]c(C(=O)c2ccccc2)c(-c2cccnc2)c1C(=O)c1ccccc1 | 84.9
Nc1[nH]c2cc(Cl)ccc2c1C(=O)N1CCOCC1 | 107
Cc1cc(C)cc(-c2c(C(=O)c3ccccc3)[nH]c(N)c2C(=O)NCCc2c[nH]c3ccccc23)c1 | -47.3
COc1ccc(-c2c(C(=O)c3ccccc3)[nH]c(N)c2C(=O)NC2CC2)cc1OC | 90.2
Nc1[nH]c(C(=O)c2ccccc2)c(-c2ccc3ccccc3c2)c1C(=O)NCc1ccc(F)cc1 | 86
N#Cc1c(N)[nH]c(C(=O)c2ccccc2)c1-c1ccc(Cl)cc1 | 92.2
Nc1[nH]c(C(=O)c2ccccc2)c(-c2ccccc2C(F)(F)F)c1C(=O)NCCc1cccs1 | 91.5
Nc1[nH]c(C(=O)c2ccccc2)c(-c2ccccc2C(F)(F)F)c1C(=O)NCc1ccc(F)cc1 | 92.2
COc1ccc(CNC(=O)c2c(N)[nH]c(C(=O)c3ccccc3)c2-c2ccc3ccccc3c2)cc1OC | 120
Nc1[nH]c(C(=O)c2ccc(Br)cc2)c(-c2ccc(Br)cc2)c1C(=O)NCc1cccc2ccccc12 | 77.6
COc1ccc(C(=O)c2[nH]c(N)c(C(=O)NCCc3c[nH]c4ccccc34)c2-c2ccc(Cl)c(Cl)c2)cc1 | 41.9
Nc1[nH]c(C(=O)c2ccc(Cl)cc2)c(-c2ccc(Br)cc2)c1C(=O)c1c[nH]c2ccc(F)cc12 | 96.2
Nc1[nH]c(C(=O)c2ccc(Br)cc2)c(-c2ccc3ccccc3c2)c1C(=O)NCCc1c[nH]c2ccccc12 | 36
CCCCNC(=O)c1c(N)[nH]c(C(=O)c2ccccc2)c1-c1ccc(Cl)cc1 | 104
Nc1[nH]c(C(=O)c2ccccc2)c(-c2cccc3ccccc23)c1C(=O)NCc1ccc(Cl)cc1Cl | 115
Nc1[nH]c(C(=O)c2ccccc2)c(-c2ccc([N+](=O)[O-])cc2)c1C(=O)NCCc1c[nH]c2ccccc12 | 54.3

SMILES | Activity [%]
Nc1[nH]c(C(=O)c2ccccc2)c(-c2cccnc2)c1C(=O)NCCc1ccc(Cl)cc1Cl | 99.9
CC(C)(C)C(=O)c1c(N)[nH]c(C(=O)c2ccccc2)c1-c1ccc(Cl)cc1Cl | 79.9
COc1ccc(C(=O)c2[nH]c(N)c(C(N)=O)c2-c2ccc(OC)c(OC)c2)cc1 | 58
CC(C)(C)C(=O)c1c(N)[nH]c(C(=O)c2ccccc2)c1-c1ccc(Cl)cc1 | 94.5
CC(C)(C)C(=O)c1c(N)[nH]c(C(=O)c2ccccc2)c1-c1cc2ccccc2nc1Cl | 104
Nc1[nH]c(C(=O)c2ccccc2)c(-c2ccccc2C(F)(F)F)c1C(=O)NCc1cccc2ccccc12 | 85
COC(=O)c1c(N)[nH]c(C(=O)c2ccccc2)c1-c1ccc(Cl)cc1 | 96
Nc1[nH]c(C(=O)c2ccccc2)c(-c2ccc(Cl)cc2)c1C(=O)NCc1ccco1 | 88.8
Nc1[nH]c(C(=O)c2ccccc2)c(-c2cccc3ccccc23)c1C(=O)c1ccc(Br)cc1 | 107
Nc1[nH]c(C(=O)c2ccccc2)c(-c2ccc(Cl)cc2[N+](=O)[O-])c1C(=O)NCCc1c[nH]c2ccccc12 | 72.5
Nc1[nH]c(C(=O)c2ccc(Br)cc2)c(-c2ccc(Br)cc2)c1C(=O)N1CCOCC1 | 87
Nc1[nH]c(C(=O)c2ccccc2)c(-c2ccc(C(F)(F)F)cc2)c1C(=O)NCCc1c[nH]c2ccccc12 | 43.5
NC(=O)c1c(N)[nH]c(C(=O)c2ccccc2)c1-c1cccc2ccccc12 | 69.2
CC(NC(=O)c1c(N)[nH]c(C(=O)c2ccccc2)c1-c1ccccc1Br)c1cccc2ccccc12 (stereo unspecified) | 71.3
NC(=O)c1c(N)[nH]c(C(=O)c2ccccc2)c1-c1ccc2c(c1)OCO2 | 92.3
Nc1[nH]c(C(=O)c2ccccc2)c(-c2ccccc2)c1C(=O)NCCc1c[nH]c2ccccc12 | 63.2
Nc1[nH]c(C(=O)c2ccc(Br)cc2)c(-c2ccc3c(c2)OCO3)c1C(=O)NCCc1c[nH]c2ccccc12 | 75.9
Cc1ccccc1-c1c(C(=O)c2ccccc2)[nH]c(N)c1C(=O)c1ccc(Cl)cc1 | 94.9
Nc1[nH]c(C(=O)c2ccccc2)c(-c2cccc(C(F)(F)F)c2)c1C(=O)c1c[nH]c2ccccc12 | 114
Nc1[nH]c2cc(C(F)(F)F)ccc2c1C(=O)NC1CCCCC1 | 125
NC(=O)c1c(N)[nH]c(C(=O)c2ccccc2)c1-c1cccnc1 | 99.1
Cc1cc(C)cc(-c2c(C(=O)c3ccc(Br)cc3)[nH]c(N)c2C(=O)NCc2ccc(Cl)cc2)c1 | 98.5

SMILES | Activity [%]
COc1ccccc1CCNC(=O)c1c(N)[nH]c(C(=O)c2ccccc2)c1-c1ccc(Br)cc1 | 64.5
COc1ccc(-c2c(C(=O)c3ccccc3)[nH]c(N)c2C(=O)NCCc2c[nH]c3ccccc23)cc1 | 35.3
NC(=O)c1c(N)[nH]c(C(=O)c2ccccc2)c1-c1ccccn1 | 82.1
Nc1[nH]c(C(=O)c2ccccc2)c(-c2ccc(Cl)cc2Cl)c1C(=O)c1ccc(Br)cc1 | 88.3
Nc1[nH]c(C(=O)c2ccccc2)c(-c2ccc(C(F)(F)F)cc2)c1C(=O)NCc1ccc(Cl)cc1Cl | 74.7
Nc1[nH]c(C(=O)c2ccccc2)c(-c2ccc(O)cc2)c1C(=O)NCCc1c[nH]c2ccccc12 | 53.3
Nc1[nH]c(C(=O)c2ccccc2)c(-c2ccc(Br)cc2)c1C(=O)NC1CC1 | 94.3
Nc1[nH]c(C(=O)c2ccc(Br)cc2)c(-c2ccccc2Cl)c1C(=O)NCCc1c[nH]c2ccccc12 | 71
Nc1[nH]c(C(=O)c2ccccc2)c(-c2ccncc2)c1C(=O)NCc1cccc2ccccc12 | 95.1
COc1ccc2cccc(-c3c(C(=O)c4ccc(Br)cc4)[nH]c(N)c3C(=O)NCc3ccc(-c4ccccc4)cc3)c2c1 | 115
CC(C)(C)C(=O)c1c(N)[nH]c(C(=O)c2ccccc2)c1-c1ccccc1 | 112
Nc1[nH]c(C(=O)c2ccccc2)c(-c2ccc(Cl)cc2Cl)c1C(=O)NCCC1=CCCCC1 | 76.5
Nc1[nH]c(C(=O)c2ccccc2)c(-c2ccccn2)c1C(=O)c1c[nH]c2ccc(Br)cc12 | 55.3
COc1ccc(C(=O)c2[nH]c(N)c(C(=O)NCCc3c[nH]c4ccccc34)c2-c2ccc(Br)cc2)cc1 | 40.1
COc1ccc(C(=O)c2[nH]c(N)c(C(=O)c3ccccc3)c2-c2ccc(OC)c(OC)c2)cc1 | 95.7
COc1ccc(-c2c(C(=O)c3ccccc3)[nH]c(N)c2C(=O)NCc2ccccc2)cc1OC | 90.7
Nc1[nH]c(C(=O)c2ccc(Br)cc2)c(-c2ccc(Br)cc2)c1C(=O)NC1CC1 | 95
Nc1[nH]c(C(=O)c2ccccc2)c(-c2ccccc2C(F)(F)F)c1C(=O)NCCc1c[nH]c2ccccc12 | 45.5
COc1ccc(-c2c(C(=O)c3ccccc3)[nH]c(N)c2C(=O)c2c[nH]c3ccccc23)cc1OC | 82.5
COCCNC(=O)c1c(N)[nH]c(C(=O)c2ccc(Br)cc2)c1-c1cccc2ccc(OC)cc12 | 75.6
Cc1[nH]c2ccccc2c1C(=O)NCc1ccc(CNC(=O)c2c(N)[nH]c3ccccc23)cc1 | 115
Nc1[nH]c(C(=O)c2ccccc2)c(-c2cccc3ccccc23)c1C(=O)NC1CCCCC1 | 65.6
